Assay results reported in ChEMBL document CHEMBL1671715, “Depolarization, bacterial membrane composition, and the antimicrobial action of ceragenins” (2010).
In brackets after ≈: the same amount, converted by molar mass. Activity calls are given as the source filed them. The rule behind the calls is not given here.

Experiments:
Escherichia coli [1] = assay: Bactericidal activity against Escherichia coli ATCC 25922 with lipid composition of […], 15% phosphatidylglycerol and 5% cardiolipin by broth microdilution method; type: functional
Method in brief: (§1)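 MBC by broth microdilution in the Gram-negative depolarization buffer (20 mM glucose, 5 mM HEPES, pH 7.3). Cells were incubated 24 h with incrementally varied ceragenin concentrations and plated on tryptic soy agar. MBC is the lowest concentration completely eradicating bacteria (detection limit 10 CFU/ml).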

Staphylococcus aureus [2] = assay: Bactericidal activity against methicillin-resistant Staphylococcus aureus ATCC BAA-41 with lipid composition of 0% phosphatidylethanolamine, 57% phosphatidylglycerol and 19% cardiolipin by broth microdilution method; type: functional
Method in brief: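 Cells were incubated 24 h with stepwise-varied ceragenin concentrations, then each sample was plated on tryptic soy agar. MBC was taken as the lowest concentration giving complete kill (detection limit 10 CFU/ml).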

Paenibacillus polymyxa [3] = assay: Induction of cytoplasmic membrane depolarization in Bacillus polymyxa ATCC 21830 with lipid composition of 60% phosphatidylethanolamine, 3% phosphatidylglycerol and 8% cardiolipin at MBC by DiS-C2 dye based fluorimetric assay; type: functional
Method in brief: (§2)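 Overnight TSB cultures (37°C) were washed three times in 250 mM sucrose, 5 mM MgSO4, 10 mM K phosphate, pH 7.0, and diluted to A600 0.085 with 1 μM DiS-C2(5). Dye loaded 7 min at room temperature, then 7 min at 37°C. Ceragenin added with stirring at 37°C; fluorescence (ex 600/em 660 nm) read every 30 s. Depolarization at 330 s is expressed as % of the maximal fluorescence increase at 4× MBC.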

Pseudomonas aeruginosa = assay: Bactericidal activity against Pseudomonas aeruginosa ATCC 27852 with lipid composition of 60% phosphatidylethanolamine, 21% phosphatidylglycerol and 11% cardiolipin by broth microdilution method; type: functional; method in brief: as §1
Paenibacillus polymyxa [4] = assay: Bactericidal activity against Bacillus polymyxa ATCC 21830 with lipid composition of 60% phosphatidylethanolamine, 3% phosphatidylglycerol and 8% cardiolipin by broth microdilution method; type: functional
Method in brief: (§3)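 Cells were incubated 24 h with incrementally varied ceragenin concentrations, then plated on tryptic soy agar. MBC is the lowest concentration completely eradicating bacteria (detection limit 10 CFU/ml).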

[5] = system: Staphylococcus epidermidis; assay: Bactericidal activity against Staphylococcus epidermidis ATCC 35984 with lipid composition of 0% phosphatidylethanolamine, 90% phosphatidylglycerol and 1% cardiolipin by broth microdilution method; type: functional; method in brief: as §3
Staphylococcus aureus [6] = assay: Bactericidal activity against Staphylococcus aureus ATCC 25923 with lipid composition of 0% phosphatidylethanolamine, 67% phosphatidylglycerol and 19% cardiolipin by broth microdilution method; type: functional; settings: in the assay text read “57% phosphatidylglycerol” for “67% phosphatidylglycerol”; method in brief: as §3
Escherichia coli [7] = assay: Induction of outer membrane permeabilization of Escherichia coli ATCC 25922 at MBC by DiS-C2 dye based fluorimetric assay; type: functional, organism-based
Method in brief: (§4)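 Overnight TSB cultures (37°C), washed three times in TSB, then suspended in 20 mM glucose/5 mM HEPES, pH 7.3, at A600 0.085 with 1 μM DiS-C2(5). Equilibrated about 60 min at 37°C to a stable baseline. EDTA or ceragenin added; fluorescence (ex 600/em 660 nm) read every 30 s with stirring at 37°C. A fluorescence drop indicates outer-membrane permeabilization and dye uptake.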

Staphylococcus aureus [8] = assay: Induction of cytoplasmic membrane depolarization in Staphylococcus aureus ATCC BAA-41 with lipid composition of 0% phosphatidylethanolamine, 57% phosphatidylglycerol and 19% cardiolipin at MBC by DiS-C2 dye based fluorimetric assay; type: functional; method in brief: as §2
Staphylococcus aureus [9] = assay: Induction of cytoplasmic membrane depolarization in Staphylococcus aureus ATCC 25923 with lipid composition of 0% phosphatidylethanolamine, 57% phosphatidylglycerol and 19% cardiolipin at MBC by DiS-C2 dye based fluorimetric assay; type: functional; method in brief: as §2
Escherichia coli [10] = assay: Induction of inner membrane permeabilization of Escherichia coli ML-35p at 100 ug/ml by ONPG hydrolysis based spectrophotometric assay
Enterococcus faecalis [11] = assay: Bactericidal activity against Enterococcus faecalis ATCC 29212 with lipid composition of 0% phosphatidylethanolamine, 27% phosphatidylglycerol and 19% cardiolipin by broth microdilution method; type: functional; method in brief: as §3
Escherichia coli [12] = assay: Induction of outer membrane permeabilization of Escherichia coli ML-35p by nitrocefin permeation based spectrophotometric assay; type: functional, organism-based
Method in brief: (§5)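 E. coli ML-35p grown overnight in TSB at 37°C, washed three times in 10 mM phosphate/0.1 M NaCl, pH 7.4. Diluted to 10^6 CFU/ml in the same buffer with 300 μg/ml TSB. Ceragenin or melittin 0–100 μg/ml, in duplicate. Outer membrane: 30 μM nitrocefin, A486. Inner membrane: 2.5 mM ONPG, A420. Read every 2 min for 60 min at 37°C with shaking.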

Bacillus cereus [13] = assay: Induction of cytoplasmic membrane depolarization in Bacillus cereus ATCC 11778 with lipid composition of 43% phosphatidylethanolamine, 40% phosphatidylglycerol and 17% cardiolipin at MBC by DiS-C2 dye based fluorimetric assay; type: functional; method in brief: as §2
Klebsiella pneumoniae [14] = assay: Induction of outer membrane permeabilization of Klebsiella pneumoniae ATCC 13883 at MBC by DiS-C2 dye based fluorimetric assay; type: functional, organism-based; method in brief: as §4
Bacillus cereus [15] = assay: Bactericidal activity against Bacillus cereus ATCC 11778 with lipid composition of 43% phosphatidylethanolamine, 40% phosphatidylglycerol and 17% cardiolipin by broth microdilution method; type: functional; method in brief: as §3
[16] = system: Staphylococcus epidermidis; assay: Induction of cytoplasmic membrane depolarization in Staphylococcus epidermidis ATCC 35984 with lipid composition of 0% phosphatidylethanolamine, 90% phosphatidylglycerol and 1% cardiolipin at MBC by DiS-C2 dye based fluorimetric assay; type: functional; method in brief: as §2
Klebsiella pneumoniae [17] = assay: Bactericidal activity against Klebsiella pneumoniae ATCC 13883 with lipid composition of 82% phosphatidylethanolamine, 5% phosphatidylglycerol and 6% cardiolipin by broth microdilution method; type: functional; method in brief: as §1
Enterococcus faecalis [18] = assay: Induction of cytoplasmic membrane depolarization in Enterococcus faecalis ATCC 29212 with lipid composition of 0% phosphatidylethanolamine, 27% phosphatidylglycerol and 19% cardiolipin at MBC by DiS-C2 dye based fluorimetric assay; type: functional; method in brief: as §2
Escherichia coli [19] = assay: Induction of inner membrane permeabilization of Escherichia coli ML-35p by ONPG hydrolysis based spectrophotometric assay; type: functional, organism-based; method in brief: as §5

Row | SMILES | MBC (Escherichia coli [1]) | MBC (Staphylococcus aureus [2]) | Activity (Paenibacillus polymyxa [3]) | MBC (Pseudomonas aeruginosa) | MBC (Paenibacillus polymyxa [4]) | MBC [5] | MBC (Staphylococcus aureus [6]) | Activity (Escherichia coli [7]) | Activity (Staphylococcus aureus [8]) | Activity (Staphylococcus aureus [9]) | Activity (Escherichia coli [10]) | MBC (Enterococcus faecalis [11]) | Activity (Escherichia coli [12]) | Activity (Bacillus cereus [13]) | Activity (Klebsiella pneumoniae [14]) | MBC (Bacillus cereus [15]) | Activity [16] | MBC (Klebsiella pneumoniae [17]) | Activity (Enterococcus faecalis [18]) | Activity (Escherichia coli [19])
1 | C[C@H](CCCO)[C@H]1CC[C@H]2[C@@H]3[C@H](OCCCN)C[C@@H]4C[C@H](OCCCN)CC[C@]4(C)[C@H]3C[C@H](OCCCN)[C@]12C | 10 µg/mL (≈ 17.7 µM) | 19 µg/mL (≈ 33.6 µM) | 96.6% | 12 µg/mL (≈ 21.2 µM) | 15 µg/mL (≈ 26.5 µM) | 12 µg/mL (≈ 21.2 µM) | 35 µg/mL (≈ 61.9 µM) | Active | 39% | 82.8% | inactive | 50 µg/mL (≈ 88.4 µM) | Dose-dependent effect | 84.7% | Active | 7 µg/mL (≈ 12.4 µM) | 60.1% | 12.5 µg/mL (≈ 22.1 µM) | 80.6% | 
2 | CCCCCCCCNCCC[C@@H](C)[C@H]1CC[C@H]2[C@@H]3[C@H](OCCCN)C[C@@H]4C[C@H](OCCCN)CC[C@]4(C)[C@H]3C[C@H](OCCCN)[C@]12C | 1.5 µg/mL (≈ 2.22 µM) | 2 µg/mL (≈ 2.95 µM) | 88.4% | 3.5 µg/mL (≈ 5.17 µM) | 2.5 µg/mL (≈ 3.69 µM) | 1 µg/mL (≈ 1.48 µM) | 2.5 µg/mL (≈ 3.69 µM) |  | 45.8% | 41.5% |  | 5.5 µg/mL (≈ 8.12 µM) | Dose-dependent effect | 86.7% |  | 1 µg/mL (≈ 1.48 µM) | 25% | 2.5 µg/mL (≈ 3.69 µM) | 74% | Active
3 | CC[C@H](C)[C@H](NC(=O)CN)C(=O)NCC(=O)N[C@@H](C)C(=O)N[C@H](C(=O)N[C@@H](CC(C)C)C(=O)N[C@@H](CCCCN)C(=O)N[C@H](C(=O)N[C@@H](CC(C)C)C(=O)N[C@H](C(=O)N[C@H](C(=O)NCC(=O)N[C@@H](CC(C)C)C(=O)N1CCC[C@H]1C(=O)N[C@@H](C)C(=O)N[C@@H](CC(C)C)C(=O)N[C@H](C(=O)N[C@@H](CO)C(=O)N[C@@H](Cc1c[nH]c2ccccc12)C(=O)N[C@H](C(=O)N[C@@H](CCCCN)C(=O)N[C@@H](CCCNC(=N)N)C(=O)N[C@@H](CCCCN)C(=O)N[C@@H](CCCNC(=N)N)C(=O)N[C@@H](CCC(N)=O)C(=O)N[C@@H](CCC(N)=O)C(N)=O)[C@@H](C)CC)[C@@H](C)CC)[C@@H](C)O)[C@@H](C)O)C(C)C)C(C)C |  |  |  |  |  |  |  |  |  |  |  |  | Active |  |  |  |  |  |  | 
4 | C[C@H](CCCNCCCNCCCN)[C@H]1CC[C@H]2[C@@H]3[C@H](OCCCN)C[C@@H]4C[C@H](OCCCN)CC[C@]4(C)[C@H]3C[C@H](OCCCN)[C@]12C |  | 28 µg/mL (≈ 41.2 µM) | 39.6% |  | 2.5 µg/mL (≈ 3.68 µM) | 2.5 µg/mL (≈ 3.68 µM) | 49 µg/mL (≈ 72.2 µM) |  | 15.3% | 39.8% | inactive | 280 µg/mL (≈ 412 µM) | Dose-dependent effect | 79.7% |  | 7 µg/mL (≈ 10.3 µM) | 26.3% |  | 77.2% | 
